Cardio protect: cardioprotection against H2O2-induced cell death, primary screen, uHTS, H9c2 cells, ATPLite luminescence; H9c2 cardiomyocytes, H2O2 injury protection, 2 h; protection from H2O2 cell death, % at 20 µM; 360,000 compounds, 0.63% hits;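 active = compounds giving at least 50% protection of heart cells from peroxide-induced death in the single-dose screen, raw or plate-pattern-corrected value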;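 note: 0% = DMSO wells with peroxide and 100% = DMSO wells without peroxide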
DDE Tn6 FP inh: inhibitors of Tn6 peptide binding to fibrin DD(E), primary screen, biochemical, fluorescence polarization, human fibrin, Tn6 probe; AID 720509, 2013; inhibition, % at 8.3 µM; Fibrinogen beta chain (Homo sapiens), P02675; 370,000 compounds, 0.21% hits; Fibrin DD(E) TRITC-Tn6 fluorescence polarization displacement;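 active = inhibition above a per-campaign cutoff: mean of compounds within control limits plus 3 SD, cut at about 15% in these data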;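 note: 0% = median of all compound wells on the plate and 100% = blocking peptide control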
Tn7 DDE FP: inhibitors of Tn7 peptide binding to fibrin DD(E), primary screen, biochemical, fluorescence polarization, human fibrin, Tn7 probe; FP displacement of FITC-Tn7 peptide from fibrin DD(E); 0% = median of compound wells per plate; inhibition, % at 8.3 µM; 370,000 compounds, 0.13% hits; AID 720508, 2013;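 active = inhibition above the mean of compounds falling within the control limits plus 3 SD of them, cut at about 14% in these data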;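 note: 0% = plate median of compound wells and 100% = 10 µM Aha-Tn7 peptide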
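Assay system: Fibrin-DD(E) protein isolated from polymerized human fibrin clots; read-out basis: percent inhibition; medium: Tris/NaCl/CaCl2 buffer, pH 7.8; signal: FP measurement; incubation: 10 min plus 3 h, room temperature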
TAG inh: inhibitors of triacylglycerol accumulation, primary screen, cell-based, uHTS, fluorescence, H9c2; H9c2 cells, Nile Red lipid (TAG) fluorescence; cells loaded with 200 µM oleic acid; inhibition, % at 12.5 µM; 230,000 compounds, 0.66% hits; AID 651582, 2012;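 active = pattern-corrected inhibition of lipid staining of at least 50% with the nuclear-stain viability signal not falling by more than 50%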;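 note: 0% = DMSO wells and 100% = triacsin C control wells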
MT1-MMP act inh: blockers of MT1-MMP proenzyme processing, primary screen, HT1080 RFP-PRO-GFP cells, GFP/RFP fluorescence; Matrix metalloproteinase-14 (Homo sapiens), P50281; 360,000 compounds, 0.061% hits; GFP/RFP ratio fluorescence, overnight; percent of plate control window, DMSO zero; GFP/RFP ratio change, % at 20 µM;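 active = GFP/RFP ratio change of at least 30% with cell ATP level not reduced by more than half and red fluorescence within 50% of control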
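Material: RFP-PRO-GFP reporter HT1080 cells. Dosing: single-point 20 µM compound, 1% DMSO. Controls: DMSO and RFP-L50D-GFP cell wells. Timing: cells overnight before dosing, compound overnight, 37 °C, 5% CO2. Measure: GFP/RFP fluorescence ratio.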
DAGLB inh: DAGLB lipase inhibitors, primary screen, biochemical, fluorescence, HTS; HEK293T DAGLB membrane lysate, EnzChek fluorogenic substrate; inhibition, % at 5.17 µM; 340,000 compounds, 0.059% hits; AID 504411, 2011; in the data active = inhibition above about 34%;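 note: 0% = enzyme with vehicle and 100% = wells lacking enzyme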
Target sequence (Q8NCG7 whole entry, looked up): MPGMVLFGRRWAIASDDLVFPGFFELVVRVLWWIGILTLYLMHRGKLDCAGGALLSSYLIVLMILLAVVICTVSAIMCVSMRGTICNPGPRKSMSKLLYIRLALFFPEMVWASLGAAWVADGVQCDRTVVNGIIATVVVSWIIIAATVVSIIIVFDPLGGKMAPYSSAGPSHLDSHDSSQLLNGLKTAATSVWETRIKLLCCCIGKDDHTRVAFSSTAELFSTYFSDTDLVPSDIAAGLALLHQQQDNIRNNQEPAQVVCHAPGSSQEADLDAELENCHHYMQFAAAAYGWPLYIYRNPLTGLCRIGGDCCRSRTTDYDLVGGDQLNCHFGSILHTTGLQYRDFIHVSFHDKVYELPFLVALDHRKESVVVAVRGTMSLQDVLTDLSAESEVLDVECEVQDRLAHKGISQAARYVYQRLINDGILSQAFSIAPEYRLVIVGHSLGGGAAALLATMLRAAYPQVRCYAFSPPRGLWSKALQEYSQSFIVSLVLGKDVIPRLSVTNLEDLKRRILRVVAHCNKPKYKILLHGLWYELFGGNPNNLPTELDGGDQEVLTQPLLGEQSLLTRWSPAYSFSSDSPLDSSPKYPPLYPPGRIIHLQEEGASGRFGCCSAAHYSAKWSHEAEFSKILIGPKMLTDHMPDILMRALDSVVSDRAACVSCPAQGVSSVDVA
An asterisk follows results filed as active. Most compounds without a hit are left out; they make up all but 1.4% or so of the library.

How did Nc1ccc2nc(SCC(=O)Nc3ccc(N4CCOCC4)c(Cl)c3)sc2c1 do in these assays?
Cardio protect: -27.5; DDE Tn6 FP inh: 2.1; Tn7 DDE FP: -8.6; MT1-MMP act inh: 1.6; DAGLB inh: 3.4

What do the screens show for `CNC(=O)C[C@H]1CC[C@H]2[C@@H](COc3ccc(NC(=O)Nc4ccccc4)cc3C(=O)N2C)O1`?
DDE Tn6 FP inh: 1.3; Tn7 DDE FP: -0.9

Results for Cn1nc([N+](=O)[O-])c(C(C#N)c2ccccn2)c(Cl)c1=O (centres undefined) ?
Cardio protect: -16.1; DDE Tn6 FP inh: 1.4; Tn7 DDE FP: 1.2; MT1-MMP act inh: -6.8; DAGLB inh: -1.7

What do the screens show for `CC(=O)c1ccccc1OCCCN1CCCCC1`?
Cardio protect: 52.6*; DDE Tn6 FP inh: 0.9; Tn7 DDE FP: 2.6; TAG inh: -2.0; MT1-MMP act inh: 3.3; DAGLB inh: -1.0

What do the screens show for `CC(C)CC(=O)Nc1ccc(C(=O)COC(=O)Cc2n[nH]c(=O)c3ccccc23)cc1`?
Cardio protect: 71.9*; DDE Tn6 FP inh: -1.3; Tn7 DDE FP: 3.3; TAG inh: 6.4; MT1-MMP act inh: -1.7; DAGLB inh: -2.0

What do the screens show for `Cc1ccccc1OCc1nc2ccc(S(=O)(=O)N3CCOCC3)cc2[nH]1`?
Cardio protect: -2.7; DDE Tn6 FP inh: -3.8; Tn7 DDE FP: -6.8; MT1-MMP act inh: 2.7; DAGLB inh: -0.1

How did C(=N\n1cnc2ccccc21)/c1cccnc1 do in these assays?
Cardio protect: 4.8; DDE Tn6 FP inh: -12.5; Tn7 DDE FP: -2.5; MT1-MMP act inh: 0.2; DAGLB inh: 1.5

How did CCOC(=O)C1=C(C)OC(N)=C(C#N)C1c1ccsc1 (centres undefined) do in these assays?
Cardio protect: 2.7; MT1-MMP act inh: 2.3; DAGLB inh: 3.0

Results for CCc1ccc(NC(=O)Nc2ccsc2C(=O)OC)cc1 ?
Cardio protect: -11.3; DDE Tn6 FP inh: 3.7; Tn7 DDE FP: -1.4; TAG inh: 8.5; MT1-MMP act inh: -4.1; DAGLB inh: -10.2

Results for COC(=O)C1=C(C)N(Cc2cccc(C(F)(F)F)c2)C(=NCc2cc(OC)c(OC)c(OC)c2)NC1c1ccc(F)cc1 (centres undefined) ?
DDE Tn6 FP inh: -10.5; Tn7 DDE FP: 3.0

What do the screens show for `COc1cc(CNc2ccc(N3CCCC3)cc2)cc(Cl)c1OC`?
Cardio protect: -20.7; DDE Tn6 FP inh: 5.1; Tn7 DDE FP: -2.0; TAG inh: 53.9*; MT1-MMP act inh: -3.7; DAGLB inh: 6.3

How did CCn1c(Cl)c(C=O)s/c1=N\S(=O)(=O)c1ccccc1 do in these assays?
Cardio protect: -12.3; DDE Tn6 FP inh: 1.0; Tn7 DDE FP: 0.1; TAG inh: 84.6*; MT1-MMP act inh: 18.9; DAGLB inh: -3.7

What do the screens show for `CCOC(=O)C1=c2/c(=C/c3ccncc3)c(N)c(C(=O)OC)n2C(=O)C(c2ccncc2)S1` (centres undefined)?
Cardio protect: 55.3*; DDE Tn6 FP inh: -4.4; Tn7 DDE FP: -4.6; TAG inh: -0.1; MT1-MMP act inh: -5.2; DAGLB inh: 3.6

How did CCCCCCNC(=O)C1CSCCS(=O)(=O)N1Cc1ccccc1 (centres undefined) do in these assays?
DDE Tn6 FP inh: -6.6; Tn7 DDE FP: -4.3

Results for CCCNC(=O)c1c(N)n(-c2cccc(OC)c2)c2nc3ccccc3nc12 ?
Cardio protect: 54.6*; DDE Tn6 FP inh: 2.2; Tn7 DDE FP: -2.4; MT1-MMP act inh: -23.8; DAGLB inh: 1.4

What do the screens show for `COc1cc(OC)cc(C(=O)NNC(=O)c2ccc3ccccc3n2)c1`?
Cardio protect: 44.1; DDE Tn6 FP inh: 11.8; Tn7 DDE FP: 5.1; TAG inh: -7.1; MT1-MMP act inh: 5.8; DAGLB inh: 4.0

What do the screens show for `C=CCN1C(=O)[C@H](CC(=O)NCc2cccc(C(F)(F)F)c2)[C@@]2(C(=O)OCC)CCCC=C12`?
DDE Tn6 FP inh: 6.0; Tn7 DDE FP: -3.5

What do the screens show for `CC1=CC(c2ccccc2)n2nc(NS(=O)(=O)c3ccc(C)cc3)nc2N1` (centres undefined)?
Cardio protect: -3.2; DDE Tn6 FP inh: -0.7; Tn7 DDE FP: 11.2; MT1-MMP act inh: -2.6; DAGLB inh: -0.6

How did O=C(CCn1nnc(-c2cccs2)n1)N1CCCC1 do in these assays?
DDE Tn6 FP inh: 2.3; Tn7 DDE FP: 2.2

How did C/C(=N\Nc1ccc2nncn2n1)c1ccccn1 do in these assays?
Cardio protect: 57.7*; DDE Tn6 FP inh: -5.4; Tn7 DDE FP: -2.1; TAG inh: 18.5; MT1-MMP act inh: 8.4

How did O=C1CN(C(=O)Cn2ncc(Cl)c(Cl)c2=O)c2ccccc2N1 do in these assays?
Cardio protect: -34.7; DDE Tn6 FP inh: 4.2; Tn7 DDE FP: -1.3; TAG inh: 69.3*; MT1-MMP act inh: -7.1; DAGLB inh: -0.6

What do the screens show for `COc1ccc(Nc2nnc(SCc3cc(=O)n4ccsc4n3)s2)cc1`?
Cardio protect: 62.7*; DDE Tn6 FP inh: -3.4; Tn7 DDE FP: 6.0; MT1-MMP act inh: -21.0; DAGLB inh: 1.8

Results for COc1ccc(CNc2nn3c(-c4cccc(C(=O)N(C)C)c4)cnc3s2)cc1 ?
Cardio protect: 75.8*; DDE Tn6 FP inh: 5.0; Tn7 DDE FP: -9.4; TAG inh: -6.1; MT1-MMP act inh: -22.4

What do the screens show for `C=CCN1C(=O)/C(=C/c2ccc(O)c(OC)c2)S/C1=N/c1nccs1`?
Cardio protect: 51.4*; DDE Tn6 FP inh: -8.1; Tn7 DDE FP: -14.7; MT1-MMP act inh: -96.7; DAGLB inh: -16.5

How did Cc1cc(=O)oc2cc(NC(=O)c3cc4ccccc4o3)ccc12 do in these assays?
DDE Tn6 FP inh: 2.5; Tn7 DDE FP: -4.8

Results for O=C(CCCN1C(=O)c2cccc3cccc(c23)C1=O)N1CCN(c2ccccc2O)CC1 ?
Cardio protect: 66.8*; DDE Tn6 FP inh: -0.3; Tn7 DDE FP: 9.3; MT1-MMP act inh: -1.7; DAGLB inh: 0.4

Compound activity: PubChem, several laboratories
